In ChEMBL document CHEMBL4699573, “Design, Synthesis, and Pharmacological Evaluation of Analogues Derived from the PLEV Tetrapeptide as Protein-Protein Interaction Modulators of Voltage-Gated Sodium Channel 1.6” (J Med Chem, 2020):
Calls of active or inactive are those of the source. The calls are words filed in the database; no cut-off is given here. Residues, ends and D or L forms follow the SMILES beside them. *: point of attachment. Adamantane1carbonyl = O=C(C12CC3CC(CC(C3)C1)C2)*; OtBu = CC(C)(C)O*

Experiments:
[1] = system: HEK293; test: Modulation of recombinant human FGF141b (1 to 252 residues)-recombinant human Nav1.6 C-terminal tail (1763 to 1976 residues) protein-protein interaction expressed in HEK293 cells measured at 2 mins interval for 20 mins by split-luciferase complementation assay relative to control; assay type: cell-based; conditions: filed as modulator, time min 2-20
In short: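 Double-stable HEK293 line expressing CLuc-FGF14 and CD4-Nav1.6-C-tail-NLuc, kept on G418 and puromycin. Cells seeded for 24 h, then given compound for 1 h in serum-free, phenol red-free DMEM/F12 with a final 0.5% DMSO: 50 μM for screening, 0.25–100 μM over eight concentrations for dose-response; n = 4. D-luciferin added and read every 2 min for 20 min at 37 °C. Peak luminescence expressed as percent of per-plate DMSO mean (n = 32). IC50 from four-parameter nonlinear fit. At least 3 experiments.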

[2] = system: HEK293; test: Inhibition of full-length Photinus pyralis luciferase transfected in HEK293 cells at 25 uM incubated for 1 hrs by split-luciferase complementation assay; assay type: cell-based
In short: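 HEK293 cells transfected with full-length Photinus pyralis luciferase, then treated 1 h with 25 μM compound (n = 4) or 0.5% DMSO (n = 32). Luminescence read after D-luciferin addition, as in the LCA, normalized to per-plate DMSO controls. One-way ANOVA with Dunnett's test.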

[3] = biological target: T1, Fibroblast growth factor 14 (Homo sapiens) (UniProt Q92915); test: Binding affinity to human recombinant FGF14 expressed in Escherichia coli BL21 assessed as assessed as induction of protein denaturation by measuring change in melting temperature at 50 uM by fluorescent dye based thermal shift assay; conditions: filed as modulator
T1 sequence (whole entry): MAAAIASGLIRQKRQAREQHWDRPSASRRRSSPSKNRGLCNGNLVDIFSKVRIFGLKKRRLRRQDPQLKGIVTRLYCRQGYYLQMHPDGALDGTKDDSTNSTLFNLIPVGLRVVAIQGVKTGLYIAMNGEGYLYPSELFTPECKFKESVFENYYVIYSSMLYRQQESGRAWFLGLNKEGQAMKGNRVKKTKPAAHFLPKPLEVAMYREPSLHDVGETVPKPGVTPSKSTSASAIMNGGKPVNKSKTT

[4] = biological target: T1, Fibroblast growth factor 14 (Homo sapiens); test: Binding affinity to human recombinant FGF14 expressed in Escherichia coli BL21 assessed as association rate constant by SPR analysis; conditions: filed as modulator
In short: (§1)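 Biacore T100 runs with FGF14 (17,896 RU) or Nav1.6 C-tail (6,800 RU) amine-coupled on CM5 at pH 5.5. Compounds at 0.195–200 μM in PBS, 0.005% Tween-20, 2% DMSO; 50 μL/min at 25 °C. 120 s association, 150 s dissociation, DMSO calibration, blank subtraction. Rates from a Langmuir 1:1 fit; KD averages the kinetic and steady-state values. At least duplicate experiments.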

[5] = biological target: T1, Fibroblast growth factor 14 (Homo sapiens); test: Binding affinity to human recombinant FGF14 expressed in Escherichia coli BL21 assessed as dissociation rate constant by SPR analysis; conditions: filed as modulator; in short: as §1
[6] = biological target: T2, Fibroblast growth factor 14/SCN8A (Homo sapiens) (UniProt Q9UQD0+Q92915); test: Modulation of human recombinant FGF14-Nav1.6 C-terminal domain expressed in Escherichia coli BL21 (DE3) protein-protein interaction assessed as association rate constant by SPR analysis (reference value: 2.18X10^4 +/- 1.6X10^2 /M/s); conditions: filed as modulator
T2 sequence (Q9UQD0 whole entry, looked up, one chain of several, the tested form may be a part): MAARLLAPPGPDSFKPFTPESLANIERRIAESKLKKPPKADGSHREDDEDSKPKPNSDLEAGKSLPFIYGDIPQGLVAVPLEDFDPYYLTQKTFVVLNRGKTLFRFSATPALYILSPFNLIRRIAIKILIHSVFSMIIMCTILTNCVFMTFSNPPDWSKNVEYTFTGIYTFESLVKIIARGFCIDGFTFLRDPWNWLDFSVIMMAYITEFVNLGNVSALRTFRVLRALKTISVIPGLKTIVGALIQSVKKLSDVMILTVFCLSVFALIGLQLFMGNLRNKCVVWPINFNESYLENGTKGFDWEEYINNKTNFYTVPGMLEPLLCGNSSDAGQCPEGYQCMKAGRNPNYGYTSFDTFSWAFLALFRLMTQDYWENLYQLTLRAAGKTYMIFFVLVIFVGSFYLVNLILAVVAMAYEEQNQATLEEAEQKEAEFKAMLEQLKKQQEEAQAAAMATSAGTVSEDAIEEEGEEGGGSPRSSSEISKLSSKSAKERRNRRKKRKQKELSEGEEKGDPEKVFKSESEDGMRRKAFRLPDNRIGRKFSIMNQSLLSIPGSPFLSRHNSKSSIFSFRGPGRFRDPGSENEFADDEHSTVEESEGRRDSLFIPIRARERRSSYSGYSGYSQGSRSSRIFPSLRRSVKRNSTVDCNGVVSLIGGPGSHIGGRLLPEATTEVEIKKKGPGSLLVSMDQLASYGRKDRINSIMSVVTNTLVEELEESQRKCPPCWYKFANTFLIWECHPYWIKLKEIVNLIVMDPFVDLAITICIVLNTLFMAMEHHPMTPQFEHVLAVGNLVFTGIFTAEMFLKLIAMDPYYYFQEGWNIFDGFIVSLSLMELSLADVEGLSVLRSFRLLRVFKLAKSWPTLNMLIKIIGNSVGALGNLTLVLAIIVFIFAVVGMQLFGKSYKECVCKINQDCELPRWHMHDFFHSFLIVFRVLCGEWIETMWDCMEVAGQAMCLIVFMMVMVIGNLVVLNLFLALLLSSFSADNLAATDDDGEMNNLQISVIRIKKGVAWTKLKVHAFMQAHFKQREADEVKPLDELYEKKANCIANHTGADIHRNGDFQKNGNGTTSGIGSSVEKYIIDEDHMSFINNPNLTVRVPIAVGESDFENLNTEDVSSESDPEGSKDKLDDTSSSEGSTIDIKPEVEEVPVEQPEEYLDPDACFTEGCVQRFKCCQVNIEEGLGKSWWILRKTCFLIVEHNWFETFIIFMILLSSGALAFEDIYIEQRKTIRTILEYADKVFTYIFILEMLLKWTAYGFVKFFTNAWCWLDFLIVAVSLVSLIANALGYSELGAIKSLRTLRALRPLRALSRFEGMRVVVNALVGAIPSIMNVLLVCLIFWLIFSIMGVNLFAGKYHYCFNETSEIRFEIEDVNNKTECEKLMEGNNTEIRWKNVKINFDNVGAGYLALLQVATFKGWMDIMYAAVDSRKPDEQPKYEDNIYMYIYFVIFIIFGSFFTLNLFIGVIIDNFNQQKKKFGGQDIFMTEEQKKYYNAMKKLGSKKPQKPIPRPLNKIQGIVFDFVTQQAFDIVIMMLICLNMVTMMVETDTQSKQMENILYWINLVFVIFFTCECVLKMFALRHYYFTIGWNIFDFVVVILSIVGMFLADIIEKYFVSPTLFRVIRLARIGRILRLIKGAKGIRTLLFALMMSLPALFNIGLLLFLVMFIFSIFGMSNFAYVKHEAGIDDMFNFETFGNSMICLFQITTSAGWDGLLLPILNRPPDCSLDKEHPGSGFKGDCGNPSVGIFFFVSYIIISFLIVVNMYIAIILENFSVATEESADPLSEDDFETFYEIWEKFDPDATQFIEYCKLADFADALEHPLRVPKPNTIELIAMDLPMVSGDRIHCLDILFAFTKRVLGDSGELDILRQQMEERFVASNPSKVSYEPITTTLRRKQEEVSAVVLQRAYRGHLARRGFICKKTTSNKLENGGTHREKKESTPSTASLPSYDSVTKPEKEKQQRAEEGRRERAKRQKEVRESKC
In short: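 FGF14 at 15.6–1500 nM, premixed with 10 μM compound or DMSO, flowed over CM5-bound Nav1.6 C-terminal tail (934 RU). Final 2.1% DMSO, 25 °C, 50 μL/min, 120 s association and 150 s dissociation. Blank-subtracted sensorgrams fitted to a Langmuir 1:1 model.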

[7] = biological target: T3, Sodium channel protein type 8 subunit alpha (Homo sapiens, UniProt Q9UQD0); test: Modulation of recombinant human Nav1.6 C-terminal tail (1763 to 1976 residues) expressed in HEK293 cells assessed as peak current density at 10 uM incubated for 30 mins by whole cell patch clamp electrophysiology assay (reference value: -50.1 +/- 3.1 pA/pF); assay type: cell-based; conditions: filed as modulator
T3 sequence (Q9UQD0 whole entry, looked up, the tested form may be a part): as the sequence (Q9UQD0 whole entry, looked up, one chain of several, the tested form may be a part) above
In short: (§2)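 Stable HEK-Nav1.6 cells without FGF14, incubated at least 30 min in extracellular solution (mM: 140 NaCl, 3 KCl, 1 MgCl2, 1 CaCl2, 10 HEPES, 10 glucose, pH 7.3) with compound (10 or 30 μM) or 0.1% DMSO. Whole-cell recording with Cs-methanesulfonate/EGTA/NaCl/HEPES pipette solution, 70–80% compensation. Steps −100 to +60 mV; tau measured at −10 mV. Student's t-test.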

[8] = biological target: T3, Sodium channel protein type 8 subunit alpha; test: (§3) Modulation of recombinant human Nav1.6 C-terminal tail (1763 to 1976 residues) expressed in HEK293 cells assessed as long-term inactivation at depolarization cycle 3 at 10 uM incubated for 30 mins by whole cell patch clamp electrophysiology assay (reference value: 0.76 +/- 0.05); assay type: cell-based; conditions: filed as modulator
[9] = biological target: T3, Sodium channel protein type 8 subunit alpha; test: Modulation of recombinant human Nav1.6 C-terminal tail (1763 to 1976 residues) expressed in HEK293 cells assessed as long-term inactivation at depolarization cycle 4 at 10 uM incubated for 30 mins by whole cell patch clamp electrophysiology assay (reference value: 0.75 +/- 0.05); assay type: cell-based; conditions: filed as modulator
[10] = biological target: T2, Fibroblast growth factor 14/SCN8A (Homo sapiens); test: (§4) Modulation of recombinant human Nav1.6 C-terminal tail (1763 to 1976 residues)-FGF14 (64 to 252 residues) protein-protein interaction expressed in HEK293 cells assessed as half activation voltage at 10 uM incubated for 30 mins by cell patch clamp electrophysiology assay (reference value: -21.4 +/- 1 mv); assay type: cell-based
In short: (§5)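 HEK-Nav1.6 cells transiently transfected with FGF14 using Lipofectamine 2000, then exposed at least 30 min to 10 μM compound or 0.1% DMSO in the pH 7.3 HEPES extracellular solution. Whole-cell patch clamp with Cs-methanesulfonate internal solution, 70–80% capacitance and series-resistance compensation. Test steps from −100 to +60 mV. Student's t-test used.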

[11] = biological target: T2, Fibroblast growth factor 14/SCN8A (Homo sapiens); test: Modulation of recombinant human Nav1.6 C-terminal tail (1763 to 1976 residues)-FGF14 (64 to 252 residues) protein-protein interaction expressed in HEK293 cells assessed as steady state half inactivation voltage at 10 uM incubated for 30 mins by whole cell patch clamp electrophysiology assay (reference value: -55.1 +/- 2 mV); assay type: cell-based; in short: as §5
[12] = biological target: T2, Fibroblast growth factor 14/SCN8A (Homo sapiens); test: as §4, with “long-term inactivation at depolarization cycle 2” for “half activation voltage”, “1” for “-21.4”, “0.02)” for “1 mv)”; assay type: cell-based; conditions: filed as modulator; in short: as §5
[13] = biological target: T2, Fibroblast growth factor 14/SCN8A (Homo sapiens); test: as §3, with “1976 residues)-FGF14 (64 to 252” for “1976”, “residues) protein-protein interaction” for “residues)”, “by” for “by whole”, “0.99” for “0.76”, “0.04)” for “0.05)”; assay type: cell-based; conditions: filed as modulator; in short: as §5
[14] = biological target: T3, Sodium channel protein type 8 subunit alpha; test: Modulation of recombinant human Nav1.6 C-terminal tail (1763 to 1976 residues) expressed in HEK293 cells assessed as steady state half inactivation voltage at 10 uM incubated for 30 mins by whole cell patch clamp electrophysiology assay (reference value: -62 +/- 1.3 mV); assay type: cell-based; in short: as §2
[15] = biological target: T3, Sodium channel protein type 8 subunit alpha; test: Modulation of recombinant human Nav1.6 C-terminal tail (1763 to 1976 residues) expressed in HEK293 cells assessed as peak current density at 30 uM incubated for 30 mins by whole cell patch clamp electrophysiology assay (reference value: -50.1 +/- 3.1 pA/pF); assay type: cell-based; in short: as §2

Question: Which Efficacy [1] does the source give for `COC(=O)[C@@H](NC(=O)[C@H](CCC(=O)OC(C)(C)C)NC(=O)[C@H](CC(C)C)NC(=O)[C@@H]1CCCN1C(=O)C12CC3CC(CC(C3)C1)C2)C(C)C` (Adamantane1carbonyl-PLE(OtBu)V-OMe) here?
Answer: The Efficacy was 96.1%.

Question: And the inhibition [2]?
Answer: Its inhibition is “inactive”.

Question: And the ΔTm [3]?
Answer: Its ΔTm is -2.27 °C.

Question: What about the K [4] of the same compound?
Answer: The K was 4.66 10^3/M/s.

Question: And the K [5]?
Answer: Its K is 9.33 10^-3/s.

Question: And the K [6]?
Answer: Its K is 5.88 10^6/M/s.

Question: And the Activity [7]?
Answer: Its Activity is -25.8 pA/pF.

Question: What about the Activity [8] of the same compound?
Answer: The Activity was 0.76.

Question: What about the Activity [9] of the same compound?
Answer: The Activity was 0.7.

Question: What about the Activity [10] of the same compound?
Answer: The Activity was -21.6 mV.

Question: And the Activity [11]?
Answer: Its Activity is -65.6 mV.

Question: And the Activity [12]?
Answer: The Activity was 0.86.

Question: What about the Activity [13] of the same compound?
Answer: Its Activity is 0.81.

Question: What about the Activity [14] of the same compound?
Answer: Its Activity is -55.2 mV.

Question: And the Activity [15]?
Answer: The Activity was -17.9 pA/pF.
